Measurements taken from ChEMBL document CHEMBL1137378, “Antibacterial agent discovery using thymidylate synthase biolibrary screening” (J Med Chem, 2006).
In brackets after ≈: the same amount, converted by molar mass.

Key:
Listeria monocytogenes [1] = assay: Antibacterial activity against Listeria monocytogenes 4; type: functional
In short: (§1)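 Wild-type strain panel (18 Gram-positive and Gram-negative strains). Bacteria grown in Mueller-Hinton broth at 37 °C for 24 h. Exponentially growing cultures diluted in sterile liquid medium to a final inoculum of about 1 × 10⁴ CFU/mL, then exposed to increasing compound concentrations. MIC taken as the lowest concentration with no evident bacterial growth.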

Staphylococcus aureus [2] = assay: Antibacterial activity against Staphylococcus aureus ATCC 29213; type: functional; in short: as §1
[3] = system: Staphylococcus saprophyticus; assay: Antibacterial activity against Staphylococcus saprophyticus ATCC 15305; type: functional; in short: as §1
Escherichia coli [4] = assay: Antibacterial activity against Escherichia coli 256; type: functional; in short: as §1
Staphylococcus aureus [5] = assay: Antibacterial activity against Staphylococcus aureus 343; type: functional; in short: as §1
[6] = system: Staphylococcus haemolyticus; assay: Antibacterial activity against Staphylococcus haemolyticus ATCC 2997; type: functional; in short: as §1
Listeria monocytogenes [7] = assay: Antibacterial activity against Listeria monocytogenes ATCC 4428; type: functional; in short: as §1
Enterococcus faecalis = assay: Antibacterial activity against Enterococcus faecalis ATCCC29212; type: functional; in short: as §1
Listeria monocytogenes [8] = assay: Antibacterial activity against Listeria monocytogenes 7; type: functional; in short: as §1
Citrobacter = assay: Antibacterial activity against Citrobacter 224; type: functional; in short: as §1
Listeria monocytogenes [9] = assay: Antibacterial activity against Listeria monocytogenes 6; type: functional; in short: as §1
Escherichia coli [10] = assay: Antibacterial activity against Escherichia coli 292; type: functional; in short: as §1
Dihydrofolate reductase = target: T1, Dihydrofolate reductase (Homo sapiens, UniProt P00374); assay: Inhibition of human dihydrofolate reductase
T1 sequence (P00374 whole entry): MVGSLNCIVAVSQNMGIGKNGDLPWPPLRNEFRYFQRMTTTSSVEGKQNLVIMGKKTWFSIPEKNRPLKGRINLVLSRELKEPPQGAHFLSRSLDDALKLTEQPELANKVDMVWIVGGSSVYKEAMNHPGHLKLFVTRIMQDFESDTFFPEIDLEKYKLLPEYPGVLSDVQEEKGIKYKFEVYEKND
In short: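 Purified human DHFR assayed spectrophotometrically at 25 °C by the fall in A340 on DHF reduction. Ki from steady-state kinetics.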

Staphylococcus aureus [11] = assay: Antibacterial activity against Staphylococcus aureus K28; type: functional; in short: as §1
Streptococcus = assay: Antibacterial activity against Streptococcus 42; type: functional; in short: as §1
Listeria monocytogenes [12] = assay: Antibacterial activity against Listeria monocytogenes 8; type: functional; in short: as §1
Thymidylate synthase [13] = target: T2, Thymidylate synthase (Cryptococcus neoformans var. neoformans B-3501A, UniProt P0CS13); assay: Inhibition of Cryptococcus neoformans thymidylate synthase
T2 sequence (P0CS13 whole entry): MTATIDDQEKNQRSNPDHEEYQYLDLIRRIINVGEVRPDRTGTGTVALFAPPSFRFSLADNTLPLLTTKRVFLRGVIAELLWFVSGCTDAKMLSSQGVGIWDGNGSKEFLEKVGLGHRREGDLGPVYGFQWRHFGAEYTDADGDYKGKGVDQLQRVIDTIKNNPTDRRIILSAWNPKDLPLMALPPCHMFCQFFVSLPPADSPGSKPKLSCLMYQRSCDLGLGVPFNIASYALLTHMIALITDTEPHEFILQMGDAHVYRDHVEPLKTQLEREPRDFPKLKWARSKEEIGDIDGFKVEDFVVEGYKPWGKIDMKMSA

Listeria monocytogenes [14] = assay: Antibacterial activity against Listeria monocytogenes 5; type: functional; in short: as §1
Staphylococcus aureus [15] = assay: Antibacterial activity against Staphylococcus aureus 341; type: functional; in short: as §1
Listeria monocytogenes [16] = assay: Antibacterial activity against Listeria monocytogenes 3; type: functional; in short: as §1
Thymidylate synthase [17] = target: Thymidylate synthase (Escherichia coli, UniProt C3SWJ7); assay: Inhibition of Escherichia coli thymidylate synthase
Thymidylate synthase (Escherichia coli, UniProt C3SWJ7), sequence (C3SWJ7 whole entry): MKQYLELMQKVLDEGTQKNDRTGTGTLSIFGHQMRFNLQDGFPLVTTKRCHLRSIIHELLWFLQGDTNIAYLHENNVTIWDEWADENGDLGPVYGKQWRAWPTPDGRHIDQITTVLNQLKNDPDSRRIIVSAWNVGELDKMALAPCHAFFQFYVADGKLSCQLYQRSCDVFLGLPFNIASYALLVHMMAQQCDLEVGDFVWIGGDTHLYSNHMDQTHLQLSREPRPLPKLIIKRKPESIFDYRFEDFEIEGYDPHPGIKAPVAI

[18] = Specificity Index, Ki for human thymidylate synthase/Ki for Escherichia coli thymidylate synthase
[19] = Specificity Index, Ki for human thymidylate synthase/Ki for Lactobacillus casei thymidylate synthase
[20] = Specificity Index, Ki for human thymidylate synthase/Ki for Cryptococcus neoformans thymidylate synthase
In short: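 Specificity index is Ki of hTS divided by Ki of the pathogen TS (LcTS, EcTS or CnTS). Each enzyme was purified to >95% and assayed spectrophotometrically at 340 nm, 20 °C. Buffer was TES 50 mM pH 7.4 with MgCl2, formaldehyde, EDTA and 2-mercaptoethanol, plus dUMP 100 µM, mTHF 140 µM and enzyme 0.07 µM.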

Thymidylate synthase [21] = target: Thymidylate synthase (Homo sapiens, UniProt P04818); assay: Inhibition of human thymidylate synthase
Thymidylate synthase (Homo sapiens, UniProt P04818), sequence (P04818 whole entry): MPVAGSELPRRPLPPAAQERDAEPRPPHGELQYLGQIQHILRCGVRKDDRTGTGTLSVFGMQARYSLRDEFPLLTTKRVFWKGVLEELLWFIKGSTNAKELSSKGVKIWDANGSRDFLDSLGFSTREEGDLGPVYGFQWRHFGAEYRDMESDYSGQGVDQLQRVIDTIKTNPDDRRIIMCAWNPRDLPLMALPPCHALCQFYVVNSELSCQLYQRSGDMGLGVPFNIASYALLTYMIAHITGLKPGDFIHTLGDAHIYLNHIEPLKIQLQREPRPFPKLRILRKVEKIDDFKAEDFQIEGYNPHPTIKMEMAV

Homo sapiens = species: Homo sapiens; assay: Selectivity Index, Ki for human dihydrofolate reductase/Ki for human thymidylate synthase
Thymidylate synthase [22] = target: T3, Thymidylate synthase (Lactobacillus casei, UniProt P00469); assay: Inhibition of Lactobacillus casei thymidylate synthase; parameters: species or system Lacticaseibacillus casei
T3 sequence (P00469 whole entry): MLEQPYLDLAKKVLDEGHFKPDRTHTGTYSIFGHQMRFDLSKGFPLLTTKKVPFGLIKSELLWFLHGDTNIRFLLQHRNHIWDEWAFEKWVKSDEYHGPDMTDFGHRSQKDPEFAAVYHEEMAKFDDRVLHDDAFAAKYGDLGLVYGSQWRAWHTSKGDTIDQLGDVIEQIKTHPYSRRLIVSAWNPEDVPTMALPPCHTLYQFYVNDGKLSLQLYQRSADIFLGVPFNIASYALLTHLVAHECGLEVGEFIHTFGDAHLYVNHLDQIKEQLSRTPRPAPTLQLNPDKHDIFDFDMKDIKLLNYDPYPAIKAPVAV

Row | SMILES | MIC (Listeria monocytogenes [1]) [mg/L] | MIC (Staphylococcus aureus [2]) [mg/L] | MIC [3] [mg/L] | MIC (Escherichia coli [4]) [mg/L] | MIC (Staphylococcus aureus [5]) [mg/L] | MIC [6] [mg/L] | MIC (Listeria monocytogenes [7]) [mg/L] | MIC (Enterococcus faecalis) [mg/L] | MIC (Listeria monocytogenes [8]) [mg/L] | MIC (Citrobacter) [mg/L] | MIC (Listeria monocytogenes [9]) [mg/L] | MIC (Escherichia coli [10]) [mg/L] | Ki (Dihydrofolate reductase) [µM] | Ki (Thymidylate synthase [13]) [µM] | Ki (Thymidylate synthase [17]) [µM] | Ratio Ki [18] | Ratio Ki [19] | Ratio Ki [20] | Ki (Thymidylate synthase [21]) [µM] | Selectivity index (Homo sapiens) | further results
1 | O=C1OC(c2ccc(O)c(F)c2)(c2ccc(O)c(F)c2)c2ccc3ccccc3c21 | 25 (≈ 61.8 µM) | 25 (≈ 61.8 µM) | 25 (≈ 61.8 µM) | > 50 | 25 (≈ 61.8 µM) | 25 (≈ 61.8 µM) | 25 (≈ 61.8 µM) | 25 (≈ 61.8 µM) | 25 (≈ 61.8 µM) | > 50 | 25 (≈ 61.8 µM) | > 50 | 109 | 3.5 | – | – | – | – | – | – | MIC (Staphylococcus aureus [11]): 25 mg/L (≈ 61.8 µM); MIC (Streptococcus): 25 mg/L (≈ 61.8 µM); MIC (Listeria monocytogenes [12]): 25 mg/L (≈ 61.8 µM); MIC (Listeria monocytogenes [14]): 25 mg/L (≈ 61.8 µM); MIC (Staphylococcus aureus [15]): 25 mg/L (≈ 61.8 µM); MIC (Listeria monocytogenes [16]): 25 mg/L (≈ 61.8 µM)
2 | O=C1OC(c2ccc(O)cc2)(c2ccc(O)cc2)c2c1ccc1ccccc21 | – | – | – | – | – | – | – | – | – | – | – | – | – | 0.4 | 4.4 | > 30 | > 12 | > 330 | > 132 | < 1 | –
3 | O=C(O)c1cn(C2CC2)c2cc(N3CCNCC3)c(F)cc2c1=O [CIPROFLOXACIN] | 1 (≈ 3.02 µM) | 0.5 (≈ 1.51 µM) | 1 (≈ 3.02 µM) | > 25 | 0.5 (≈ 1.51 µM) | 2.5 (≈ 7.54 µM) | 2.5 (≈ 7.54 µM) | 12.5 (≈ 37.7 µM) | 1 (≈ 3.02 µM) | > 25 | 2.5 (≈ 7.54 µM) | > 25 | – | – | – | – | – | – | – | – | MIC (Staphylococcus aureus [11]): 0.5 mg/L (≈ 1.51 µM); MIC (Streptococcus): > 5 mg/L; MIC (Listeria monocytogenes [12]): 1 mg/L (≈ 3.02 µM); MIC (Listeria monocytogenes [14]): 2.5 mg/L (≈ 7.54 µM); MIC (Staphylococcus aureus [15]): 1.2 mg/L (≈ 3.62 µM); MIC (Listeria monocytogenes [16]): 2.5 mg/L (≈ 7.54 µM)
4 | O=C1OC(c2ccc(O)cc2)(c2ccc(O)cc2)c2ccc3ccccc3c21 | – | – | – | – | – | – | – | – | – | – | – | – | 35 | 0.6 | – | – | – | – | – | – | –
5 | O=C1OC(c2cc(Cl)c(O)c(Cl)c2)(c2cc(Cl)c(O)c(Cl)c2)c2cccc3cccc1c23 | – | – | – | – | – | – | – | – | – | – | – | – | 28 | 3.3 | 5.3 | 1 | 3 | 2 | 5.7 | 5 | Ki (Thymidylate synthase [22]): 2 µM
6 | O=C1OC(c2ccc(O)c(F)c2)(c2ccc(O)c(F)c2)c2ccc(Cl)c3cccc1c23 | 10 (≈ 22.8 µM) | 10 (≈ 22.8 µM) | 10 (≈ 22.8 µM) | > 50 | 10 (≈ 22.8 µM) | 10 (≈ 22.8 µM) | 10 (≈ 22.8 µM) | 25 (≈ 57 µM) | 10 (≈ 22.8 µM) | > 50 | 10 (≈ 22.8 µM) | > 50 | 12 | 6.5 | 1.1 | > 223 | > 136 | > 38 | – | < 0.05 | MIC (Staphylococcus aureus [11]): 10 mg/L (≈ 22.8 µM); MIC (Streptococcus): 10 mg/L (≈ 22.8 µM); MIC (Listeria monocytogenes [12]): 25 mg/L (≈ 57 µM); MIC (Listeria monocytogenes [14]): 10 mg/L (≈ 22.8 µM); MIC (Staphylococcus aureus [15]): 10 mg/L (≈ 22.8 µM); MIC (Listeria monocytogenes [16]): 10 mg/L (≈ 22.8 µM)
7 | O=C1OC(c2ccc(O)c(F)c2)(c2ccc(O)c(F)c2)c2cccc3cccc1c23 | – | – | – | – | – | – | – | – | – | – | – | – | 42 | – | – | – | – | – | – | – | –
8 | O=C1OC(c2ccc(O)cc2)(c2ccc(O)c(Br)c2)c2cccc3cccc1c23 (centres undefined) | 10 (≈ 22.4 µM) | 10 (≈ 22.4 µM) | 10 (≈ 22.4 µM) | > 50 | 10 (≈ 22.4 µM) | 10 (≈ 22.4 µM) | 10 (≈ 22.4 µM) | 25 (≈ 55.9 µM) | 10 (≈ 22.4 µM) | > 50 | 10 (≈ 22.4 µM) | > 50 | 3.4 | 5.2 | 0.4 | > 330 | > 132 | > 25 | > 132 | < 0.02 | MIC (Staphylococcus aureus [11]): 25 mg/L (≈ 55.9 µM); Ki (Thymidylate synthase [22]): 1 µM; MIC (Streptococcus): 10 mg/L (≈ 22.4 µM); MIC (Listeria monocytogenes [12]): 25 mg/L (≈ 55.9 µM); MIC (Listeria monocytogenes [14]): 10 mg/L (≈ 22.4 µM); MIC (Staphylococcus aureus [15]): 25 mg/L (≈ 55.9 µM); MIC (Listeria monocytogenes [16]): 10 mg/L (≈ 22.4 µM)
9 | O=C1OC(c2ccc(O)c(Br)c2)(c2ccc(O)c(Br)c2)c2c1ccc1ccccc21 | – | – | – | – | – | – | – | – | – | – | – | – | 33 | 2.7 | 0.9 | > 147 | > 20 | > 49 | – | < 0.2 | –
10 | O=C1OC(c2ccc(O)c(I)c2)(c2ccc(O)c(I)c2)c2c1ccc1ccccc21 | – | – | – | – | – | – | – | – | – | – | – | – | 3.9 | 4.5 | 1.5 | > 163 | > 123 | > 54 | > 245 | < 0.01 | Ki (Thymidylate synthase [22]): 2 µM
11 | Cc1cc(O)c(C(C)C)cc1C1(c2cc(C(C)C)c(O)cc2C)OC(=O)c2ccc3ccccc3c21 | – | – | – | – | – | – | – | – | – | – | – | – | 13 | – | – | – | – | – | – | – | –
12 | O=C1OC(c2ccc(O)c(Cl)c2)(c2ccc(O)c(Cl)c2)c2ccc3ccccc3c21 | – | – | – | – | – | – | – | – | – | – | – | – | – | 8.1 | – | – | – | – | – | – | –
13 | O=C1OC(c2ccc(O)c(I)c2)(c2ccc(O)c(I)c2)c2cccc3cccc1c23 | – | – | – | – | – | – | – | – | – | – | – | – | 94 | 16 | – | – | > 4 | > 8 | > 132 | < 1 | Ki (Thymidylate synthase [22]): 31 µM
